{"source": "paper PMC10104512", "about": "(Proceedings of the National Academy of Sciences of the …, 2023)", "key": {"[1]": {"tested_on": "VIE (5 strains), ATCC® MP-1™ panel", "assay": "MIC, extended VIE panel", "assay_type": "cell-based, Enterococci", "conditions": "range over 5 strains, broth microdilution, 37 °C, 20 h"}, "HEK293 cells": {"tested_on": "HEK293 cells", "assay": "MTT viability assay, HEK293", "assay_type": "cell-based, human", "conditions": "500 μg/mL, 48 h, relative to 1% (v/v) DMSO vehicle control; n = 3", "in_short": "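HEK293 cells were kept in DMEM with 10% (v/v) FBS, 1% (v/v) penicillin/streptomycin and 4.5 g/L glucose at 37 °C, 5% CO2, passaged tri-weekly. MTT viability was measured after test compound at 500 μg/mL and normalized to 1% (v/v) DMSO vehicle. The positive control was the cytotoxic peptide NaD1 at 50 μM. Three technical replicates were run, with unpaired two-tailed Student's t tests.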"}, "acetyl-Lys-D-Ala-D-Lac": {"biological_target": "acetyl-Lys-D-Ala-D-Lac", "assay": "Microscale thermophoresis binding, D-Ala-D-Lac tripeptide", "conditions": "MST, fluorescently labeled tripeptide, 25 °C; N = 3, ±S.D.; n.b.: no binding", "in_short": "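The tripeptide was labelled with an amine-reactive red NHS dye and mixed 1:1 with aqueous test compound (final 200 μM to 6.1 nM). Mixtures were incubated 5 min at 25 °C and read at 25 °C with 20% LED and 20% IR laser power (30 s on, 5 s off). The thermophoresis + T-jump signal from three independent runs was fitted to a single-site binding model.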"}, "MurJ": {"tested_on": "MurJ", "assay": "Native mass spectrometry, direct binding to MurJ", "conditions": "3 µM compound added to MurJ", "in_short": "(§1)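 Purified MurJ was buffer-exchanged into 200 mM ammonium acetate pH 8.0 with 2× critical micelle concentration LDAO and infused via gold-coated capillaries. Settings were capillary 1.1 kV, m/z 1,000–20,000, S-lens RF 100%, HCD 200 V, trapping gas 7.5, 200 °C, resolution 12,500, noise level 3, and no in-source dissociation.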"}, "MurJ:lipid II complex": {"tested_on": "MurJ:lipid II complex", "assay": "Native mass spectrometry, MurJ:lipid II complex", "assay_type": "binding", "conditions": "5 µM MurJ with 3 µM lipid II, then 7 µM compound", "in_short": "as §1"}, "[2]": {"tested_on": "peptidoglycan precursors D-Ala-D-Lac", "conditions": "remodeling of peptidoglycan precursors from D-Ala-D-Ala to D-Ala-D-Lac; cited from earlier work"}}, "data": [{"smiles": "CN[C@H](CC(C)C)C(=O)N[C@H]1C(=O)N[C@@H](CC(N)=O)C(=O)N[C@H]2C(=O)N[C@H]3C(=O)N[C@H](C(=O)N[C@H](C(=O)O)c4cc(O)cc(O)c4-c4cc3ccc4O)[C@H](O)c3ccc(c(Cl)c3)Oc3cc2cc(c3O[C@@H]2O[C@H](CO)[C@@H](O)[C@H](O)[C@H]2O[C@H]2C[C@](C)(N)[C@H](O)[C@H](C)O2)Oc2ccc(cc2Cl)[C@H]1O", "note": "[Vancomycin]", "values": [{"measurement": "MIC, VIE (5 strains)", "setting": "[1]", "value": "8 to 16", "unit": "µg/mL"}, {"measurement": "Viability of HEK293 cells (MTT)", "setting": "HEK293 cells", "value": "significant decrease in the viability"}, {"measurement": "KD, acetyl-Lys-D-Ala-D-Lac", "setting": "acetyl-Lys-D-Ala-D-Lac", "value": "no binding was observed"}, {"measurement": "Direct binding to MurJ (native mass spectra)", "setting": "MurJ", "value": "no binding was observed"}, {"measurement": "Ternary complex formation with MurJ:lipid II (native mass spectra)", "setting": "MurJ:lipid II complex", "value": "expected ternary complex was formed"}, {"measurement": "Reduction of vancomycin binding and antimicrobial activity", "setting": "[2]", "value": "1,000 fold"}]}]}
